Assay results reported in ChEMBL document CHEMBL1147141, “Potent nonpeptide antagonists of the bradykinin B1 receptor: structure-activity relationship studies with novel diaminochroman carboxamides” (J Med Chem, 2007).

What was measured:
B1 bradykinin receptor [1] = target: T1, B1 bradykinin receptor (Homo sapiens, UniProt P46663); experiment: Displacement of [3H]DAK from human bradykinin B1 receptor expressed in CHOD cells; format: cell-based
T1 sequence (P46663 whole entry): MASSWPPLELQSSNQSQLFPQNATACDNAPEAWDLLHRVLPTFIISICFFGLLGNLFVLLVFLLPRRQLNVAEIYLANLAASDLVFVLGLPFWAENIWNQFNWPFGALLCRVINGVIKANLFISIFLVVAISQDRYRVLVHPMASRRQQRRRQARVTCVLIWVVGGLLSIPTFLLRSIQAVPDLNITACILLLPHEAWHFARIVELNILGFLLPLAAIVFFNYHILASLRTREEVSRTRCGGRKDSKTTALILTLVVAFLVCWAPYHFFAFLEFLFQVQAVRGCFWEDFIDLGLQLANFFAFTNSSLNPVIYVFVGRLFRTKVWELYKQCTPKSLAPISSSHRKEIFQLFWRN

B1 bradykinin receptor [2] = target: T1, B1 bradykinin receptor; experiment: Antagonist activity at human bradykinin B1 receptor expressed in CHOD cells assessed as effect on DAK-induced calcium flux; format: functional, cell-based
[3] = Metabolic stability in human liver microsomes; format: ADME, Microsome; settings: read-out: Stability
[4] = Volume of distribution at steady state in Sprague-Dawley rat at 1 mg/kg, iv; format: ADME, organism-based; design: dose 1 mg/kg, route intravenous; settings: in vivo, read-out: Vss
Summary of the method: (§1)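 Male Sprague-Dawley rats (225-280 g) with femoral and jugular vein cannulae were fasted overnight. They received an i.v. bolus of 1 mg/kg in 100% DMSO, prepared on the dosing day, n = 3. Blood was drawn via jugular cannula over 6 or 8 h into heparin. Plasma was acetonitrile-precipitated and measured by LC-MS/MS (positive MRM). Parameters were noncompartmental and reported with SEM.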

[5] = Oral bioavailability in Sprague-Dawley rat at 10 mg/kg, po; format: ADME, organism-based; settings: in vivo
Summary of the method: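 Male Sprague-Dawley rats (225-280 g), cannulated and fasted overnight, were dosed by oral gavage at 10 mg/kg in 1% Tween 80, 2% HPMC, prepared 24-48 h before dosing, n = 3. Jugular blood was sampled over 6 or 8 h. Plasma was analysed by LC-MS/MS and parameters derived noncompartmentally.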

[6] = Half life in Sprague-Dawley rat at 1 mg/kg, iv; format: ADME, organism-based; design: dose 1 mg/kg, route intravenous; settings: in vivo; summary of the method: as §1
[7] = Metabolic stability in rat liver microsomes; format: ADME, Microsome; settings: read-out: Stability
B1 bradykinin receptor [8] = target: T2, B1 bradykinin receptor (Rattus norvegicus, UniProt P97583); experiment: Antagonist activity at rat bradykinin B1 receptor; format: functional
T2 sequence (P97583 whole entry): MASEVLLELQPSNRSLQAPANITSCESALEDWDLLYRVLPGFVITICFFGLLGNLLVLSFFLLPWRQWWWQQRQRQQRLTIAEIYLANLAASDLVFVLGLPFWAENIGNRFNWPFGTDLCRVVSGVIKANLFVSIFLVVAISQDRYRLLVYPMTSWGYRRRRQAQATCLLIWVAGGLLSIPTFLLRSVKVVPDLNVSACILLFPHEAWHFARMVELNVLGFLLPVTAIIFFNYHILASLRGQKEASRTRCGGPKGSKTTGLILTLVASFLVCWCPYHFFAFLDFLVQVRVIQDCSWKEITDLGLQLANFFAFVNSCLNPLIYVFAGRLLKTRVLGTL

[9] = Clearance in Sprague-Dawley rat at 1 mg/kg, iv; format: ADME, organism-based; design: dose 1 mg/kg, route intravenous; settings: in vivo; summary of the method: as §1
B1 bradykinin receptor [10] = target: T3, B1 bradykinin receptor (Oryctolagus cuniculus, UniProt P48748); experiment: Antagonist activity at rabbit bradykinin B1 receptor; format: functional
T3 sequence (P48748 whole entry): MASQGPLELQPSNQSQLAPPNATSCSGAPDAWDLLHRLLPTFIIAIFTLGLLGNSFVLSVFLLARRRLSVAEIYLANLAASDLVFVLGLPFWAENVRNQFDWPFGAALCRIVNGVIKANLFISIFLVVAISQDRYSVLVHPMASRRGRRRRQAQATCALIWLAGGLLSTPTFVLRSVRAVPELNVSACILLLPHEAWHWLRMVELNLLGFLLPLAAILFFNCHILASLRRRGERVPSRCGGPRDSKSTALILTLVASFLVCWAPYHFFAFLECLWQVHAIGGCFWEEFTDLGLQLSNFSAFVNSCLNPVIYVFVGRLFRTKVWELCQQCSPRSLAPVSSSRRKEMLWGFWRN

Row | Ki (B1 bradykinin receptor [1]) | IC50 (B1 bradykinin receptor [2]) | SMILES | other results
1 | 20.6 nM (antagonist) | 127 nM (antagonist) | CC(C)(C)NCc1ccc2c(c1)OCC[C@H]2NC(=O)C[C@@H](NS(=O)(=O)c1cc(Cl)c(F)cc1F)c1ccccc1 | –
2 | 5.4 nM (antagonist) | 17 nM (antagonist) | CC(C)(C)NCc1ccc2c(c1)OCC[C@H]2NC(=O)C[C@@H](NS(=O)(=O)c1ccc2ccccc2c1)c1ccccc1 | –
3 | 14 nM (antagonist) | 17.4 nM (antagonist) | COCCNCc1ccc2c(c1)OCC[C@H]2NC(=O)C[C@@H](NS(=O)(=O)c1cccc(C(F)(F)F)c1)c1ccc(F)cc1 | microsomal CLint [3]: 310 µL/min/mg; Vd [4]: 8.09 L/kg; bioavailability [5]: 49%; half-life [6]: 3.4 h; microsomal CLint [7]: 265 µL/min/mg; Ki (B1 bradykinin receptor [8]): 208 nM (antagonist); clearance [9]: 39.4 mL/min/kg; IC50 (B1 bradykinin receptor [10]): 1680 nM (antagonist)
4 | 10 nM (antagonist) | 46.2 nM (antagonist) | O=C(C[C@@H](NS(=O)(=O)c1cccc(C(F)(F)F)c1)c1ccc(F)cc1)N[C@@H]1CCOc2cc(CNC3CCC3)ccc21 | –
5 | > 50000 nM | > 4000 nM | O=C(C[C@@H](NS(=O)(=O)c1ccc2ccccc2c1)c1ccccc1)N[C@@H]1CCOc2cc(CO)ccc21 | –
6 | 40.6 nM (antagonist) | 207 nM (antagonist) | Cc1c(Cl)cccc1S(=O)(=O)N[C@H](CC(=O)N[C@@H]1CCOc2cc(CNC(C)(C)C)ccc21)c1ccccc1 | –
7 | 308 nM (antagonist) | 352 nM (antagonist) | NCc1ccc2c(c1)OCC[C@H]2NC(=O)C[C@@H](NS(=O)(=O)c1ccc2ccccc2c1)c1ccccc1 | –
8 | 77.6 nM (antagonist) | 330 nM (antagonist) | CC(C)(C)NCc1ccc2c(c1)OCC[C@H]2NC(=O)C[C@@H](NS(=O)(=O)c1ccc(C(F)(F)F)cc1)c1ccccc1 | –
9 | 17.9 nM (antagonist) | 78.4 nM (antagonist) | CC(C)(C)NCc1ccc2c(c1)OCC[C@H]2NC(=O)C[C@@H](NS(=O)(=O)c1cccc(C(F)(F)F)c1)c1ccccc1 | –
10 | 393 nM (antagonist) | 2030 nM (antagonist) | CC(C)(C)NCc1ccc2c(c1)OCC[C@H]2NC(=O)C[C@@H](NS(=O)(=O)c1ccccc1Cl)c1ccccc1 | –
11 | 120 nM (antagonist) | 566 nM (antagonist) | CC(C)(C)NCc1ccc2c(c1)OCC[C@H]2NC(=O)C[C@@H](NS(=O)(=O)c1cccc(C(F)(F)F)c1)c1ccc(C#N)cc1 | –
12 | 5.7 nM (antagonist) | 14.8 nM (antagonist) | O=C(C[C@@H](NS(=O)(=O)c1ccc2ccccc2c1)c1ccccc1)N[C@@H]1CCOc2cc(CN3CCCC3)ccc21 | –
13 | 138 nM (antagonist) | 212 nM (antagonist) | CNCc1ccc2c(c1)OCC[C@H]2NC(=O)C[C@@H](NS(=O)(=O)c1ccc2ccccc2c1)c1ccccc1 | –
14 | 4.7 nM (antagonist) | 20.1 nM (antagonist) | CC(C)NCc1ccc2c(c1)OCC[C@H]2NC(=O)C[C@@H](NS(=O)(=O)c1cccc(C(F)(F)F)c1)c1ccc(F)cc1 | –
15 | 24.8 nM (antagonist) | 60.9 nM (antagonist) | CC(C)(C)NCc1ccc2c(c1)OCC[C@H]2NC(=O)C[C@@H](NS(=O)(=O)c1ccc(C(C)(C)C)cc1)c1ccccc1 | –
16 | 6.7 nM (antagonist) | 9.4 nM (antagonist) | COCCNCc1ccc2c(c1)OCC[C@H]2NC(=O)C[C@@H](NS(=O)(=O)c1ccc(Cl)c(Cl)c1)c1ccc(F)cc1 | –
17 | 8.3 nM (antagonist) | 45.9 nM (antagonist) | CC(C)NCc1ccc2c(c1)OCC[C@H]2NC(=O)C[C@@H](NS(=O)(=O)c1ccc2ccccc2c1)c1ccccc1 | –

Row | Ki (B1 bradykinin receptor [1]) | IC50 (B1 bradykinin receptor [2]) | SMILES | other results
18 | 5.5 nM (antagonist) | 19.7 nM (antagonist) | O=C(C[C@@H](NS(=O)(=O)c1cccc(C(F)(F)F)c1)c1ccc(F)cc1)N[C@@H]1CCOc2cc(CN3CCCC3)ccc21 | microsomal CLint [3]: 355 µL/min/mg; Vd [4]: 13.7 L/kg; bioavailability [5]: 41%; half-life [6]: 3.8 h; microsomal CLint [7]: 158 µL/min/mg; Ki (B1 bradykinin receptor [8]): 151 nM (antagonist); clearance [9]: 51.3 mL/min/kg; IC50 (B1 bradykinin receptor [10]): 450 nM (antagonist)
19 | 5.9 nM (antagonist) | 14.8 nM (antagonist) | CC(C)CNCc1ccc2c(c1)OCC[C@H]2NC(=O)C[C@@H](NS(=O)(=O)c1cccc(C(F)(F)F)c1)c1ccc(F)cc1 | –
20 | 84.8 nM (antagonist) | 167 nM (antagonist) | CN(C)Cc1ccc2c(c1)OCC[C@H]2NC(=O)C[C@@H](NS(=O)(=O)c1ccc2ccccc2c1)c1ccccc1 | –
21 | 5 nM (antagonist) | 9.6 nM (antagonist) | CC(C)(C)NCc1ccc2c(c1)OCC[C@H]2NC(=O)C[C@@H](NS(=O)(=O)c1ccc(Cl)c(Cl)c1)c1ccc(F)cc1 | –
22 | 5 nM (antagonist) | 10.5 nM (antagonist) | CC(C)CNCc1ccc2c(c1)OCC[C@H]2NC(=O)C[C@@H](NS(=O)(=O)c1ccc2ccccc2c1)c1ccccc1 | –
23 | 27.7 nM (antagonist) | 113 nM (antagonist) | CC(C)(C)NCc1ccc2c(c1)OCC[C@H]2NC(=O)C[C@@H](NS(=O)(=O)c1cccc(Cl)c1)c1ccccc1 | –
24 | 3.7 nM (antagonist) | 10.9 nM (antagonist) | O=C(C[C@@H](NS(=O)(=O)c1ccc2ccccc2c1)c1ccccc1)N[C@@H]1CCOc2cc(CN3CCOCC3)ccc21 | –
25 | 13.4 nM (antagonist) | 96.3 nM (antagonist) | C[C@@H]1CCC[C@H](C)N1Cc1ccc2c(c1)OCC[C@H]2NC(=O)C[C@@H](NS(=O)(=O)c1ccc2ccccc2c1)c1ccccc1 | –
26 | 25.2 nM (antagonist) | 203 nM (antagonist) | CC(C)(C)NCc1ccc2c(c1)OCC[C@H]2NC(=O)C[C@@H](NS(=O)(=O)c1ccc(F)c(Cl)c1)c1ccccc1 | –
27 | 127 nM (antagonist) | 255 nM (antagonist) | CC(C)(C)NCc1ccc2c(c1)OCC[C@H]2NC(=O)C[C@@H](NS(=O)(=O)c1ccc(Cl)cc1Cl)c1ccccc1 | –
28 | 132 nM (antagonist) | 580 nM (antagonist) | CC(C)(C)NCc1ccc2c(c1)OCC[C@H]2NC(=O)C[C@@H](NS(=O)(=O)c1ccc(Cl)cc1)c1ccccc1 | –
29 | 7.6 nM (antagonist) | 24.3 nM (antagonist) | CC(C)(C)NCc1ccc2c(c1)OCC[C@H]2NC(=O)C[C@@H](NS(=O)(=O)c1ccc(Cl)c(Cl)c1)c1ccccc1 | –
30 | 21.8 nM (antagonist) | 69.9 nM (antagonist) | O=C(C[C@@H](NS(=O)(=O)c1ccc2ccccc2c1)c1ccccc1)N[C@@H]1CCOc2cc(CNC3CCCCC3)ccc21 | –
31 | 367 nM (antagonist) | 2000 nM (antagonist) | CC(C)(C)NCc1ccc2c(c1)OCC[C@H]2NC(=O)C[C@@H](NS(=O)(=O)c1ccccc1C(F)(F)F)c1ccccc1 | –
32 | 8.9 nM (antagonist) | 60.2 nM (antagonist) | CCNCc1ccc2c(c1)OCC[C@H]2NC(=O)C[C@@H](NS(=O)(=O)c1ccc2ccccc2c1)c1ccccc1 | –
33 | 4.8 nM (antagonist) | 9.9 nM (antagonist) | CC(C)(C)NCc1ccc2c(c1)OCC[C@H]2NC(=O)C[C@@H](NS(=O)(=O)c1cccc(C(F)(F)F)c1)c1ccc(F)cc1 | –
